Activity calls are given as the source filed them. The rule behind the calls is not given here.
Key:
[1] = biological target: T1, Phosphatidylinositol 4,5-bisphosphate 3-kinase catalytic subunit alpha isoform (Homo sapiens, UniProt P42336); experiment: Inhibition of human PI3Kalpha using PIP2 as substrate in presence of ATP measured after 30 mins by HTRF assay
Summary of the method: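 HTRF kit assay. Enzyme incubated with 10 μM PIP2; reaction started by adding ATP and run 30 min at room temperature, then stop solution and detection mix added and luminescence read. Compounds kept as 10 mM DMSO stocks.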

[2] = biological target: T1, Phosphatidylinositol 4,5-bisphosphate 3-kinase catalytic subunit alpha isoform; experiment: Inhibition of PI3Kalpha in human U87MG cells assessed as reduction in rhIGF1-stimulated AKT phosphorylation at Thr308 treated for 1 hr followed by incubation with IGF1 for 10 mins by western blot analysis; assay type: cell-based; conditions: U-87 MG, dose 0.01-1 µM, time 70.0 min
Summary of the method: (§1)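 U87MG or Rh30 cells held 24 h in serum-free medium, exposed to compound for 1 h, then stimulated with 50 ng/ml IGF-I for 10 min. Lysates blotted for Akt, pAkt T308 and pAkt S473.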

[3] = biological target: T1, Phosphatidylinositol 4,5-bisphosphate 3-kinase catalytic subunit alpha isoform; experiment: Inhibition of PI3Kalpha in human Rh30 cells assessed as reduction in rhIGF1-stimulated AKT phosphorylation at Thr308 treated for 1 hr followed by incubation with IGF1 for 10 mins by western blot analysis; assay type: cell-based; conditions: dose 0.01-1 µM, time 70.0 min; summary of the method: as §1
T47D = experiment: Antiproliferative activity against human T47D cells assessed as reduction in cell viability after 72 hrs by sulforhodamine B assay; assay type: functional, cell-based
Summary of the method: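 SRB assay. Exponentially growing cells seeded at 3000–5000/well, compounds added serially diluted after 24 h, cultured 72 h. Cells fixed with 10% TCA, stained with SRB, dye dissolved in 10 mM Tris-HCl, absorbance read at 560 nm. Inhibition = (ODcontrol − ODtreated)/ODcontrol × 100%. IC50 is the mean of at least three independent tests.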

SK-OV-3 = experiment: Antitumor activity against human SK-OV-3 cells xenografted in BALB/cA nude mouse assessed as tumor growth at 20 mg/kg, po administered once a day for 21 days and measured twice per week; assay type: functional; conditions: dose 20 mg/kg/day; time 21 day
Summary of the method: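 Female BALB/cA nude mice, 4–5 weeks old. SKOV-3 xenografts passaged once in vivo, then 1.5 mm³ fragments implanted s.c. in the right flank by trocar. At about 100 mm³ mice were randomized to vehicle or drug given orally once daily. Tumor size and body weight measured twice weekly; V = length × width²/2.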

[4] = AUC (0 to infinity) in rat at 10 mg/kg, po; assay type: ADME, organism-based; set-up: route oral, time infinity, dose 10 mg/kg; conditions: in vivo
Summary of the method: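 Male rats dosed orally at 10 mg/kg; plasma exposure followed to give AUC0-∞ (i.v. arm at 5 mg/kg run alongside).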

[5] = biological target: T1, Phosphatidylinositol 4,5-bisphosphate 3-kinase catalytic subunit alpha isoform; experiment: Inhibition of PI3Kalpha (unknown origin) transfected in human Rh30 cells assessed as reduction in AKT phosphorylation at Thr308 residue at 14 nM by western blot analysis; assay type: cell-based
Summary of the method: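 Rh30 cells ectopically expressing membrane-anchored, N-terminally myristoylated, constitutively active p110α, β, γ or δ. Akt phosphorylation assessed by Western blot; lysates made in RIPA buffer, equal protein heated at 95 °C for 10 min in SDS loading buffer.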

Mus musculus = experiment: In vivo inhibition of PI3Kalpha in BALB/cA nude mouse xenografted with human SK-OV-3 cells assessed as reduction in AKT phosphorylation at Ser473 residue in tumor at 5 mg/kg, po measured after 4 to 8 hrs by Western blot analysis; assay type: functional, organism-based; conditions: time 4-8 hrs
Summary of the method: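 Nude mice carrying SKOV-3 xenografts of 200 mm³ got a single oral 5 mg/kg dose. Tumors were collected at 0, 2, 4 or 8 h, homogenized, and pAkt S473 probed by Western blot.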

[6] = biological target: Voltage-gated inwardly rectifying potassium channel KCNH2 (Homo sapiens, UniProt Q12809); experiment: Inhibition of human ERG expressed in CHO cells at holding potential of -80 mV by patch clamp assay; assay type: cell-based
Sequence of Voltage-gated inwardly rectifying potassium channel KCNH2 (Q12809 whole entry): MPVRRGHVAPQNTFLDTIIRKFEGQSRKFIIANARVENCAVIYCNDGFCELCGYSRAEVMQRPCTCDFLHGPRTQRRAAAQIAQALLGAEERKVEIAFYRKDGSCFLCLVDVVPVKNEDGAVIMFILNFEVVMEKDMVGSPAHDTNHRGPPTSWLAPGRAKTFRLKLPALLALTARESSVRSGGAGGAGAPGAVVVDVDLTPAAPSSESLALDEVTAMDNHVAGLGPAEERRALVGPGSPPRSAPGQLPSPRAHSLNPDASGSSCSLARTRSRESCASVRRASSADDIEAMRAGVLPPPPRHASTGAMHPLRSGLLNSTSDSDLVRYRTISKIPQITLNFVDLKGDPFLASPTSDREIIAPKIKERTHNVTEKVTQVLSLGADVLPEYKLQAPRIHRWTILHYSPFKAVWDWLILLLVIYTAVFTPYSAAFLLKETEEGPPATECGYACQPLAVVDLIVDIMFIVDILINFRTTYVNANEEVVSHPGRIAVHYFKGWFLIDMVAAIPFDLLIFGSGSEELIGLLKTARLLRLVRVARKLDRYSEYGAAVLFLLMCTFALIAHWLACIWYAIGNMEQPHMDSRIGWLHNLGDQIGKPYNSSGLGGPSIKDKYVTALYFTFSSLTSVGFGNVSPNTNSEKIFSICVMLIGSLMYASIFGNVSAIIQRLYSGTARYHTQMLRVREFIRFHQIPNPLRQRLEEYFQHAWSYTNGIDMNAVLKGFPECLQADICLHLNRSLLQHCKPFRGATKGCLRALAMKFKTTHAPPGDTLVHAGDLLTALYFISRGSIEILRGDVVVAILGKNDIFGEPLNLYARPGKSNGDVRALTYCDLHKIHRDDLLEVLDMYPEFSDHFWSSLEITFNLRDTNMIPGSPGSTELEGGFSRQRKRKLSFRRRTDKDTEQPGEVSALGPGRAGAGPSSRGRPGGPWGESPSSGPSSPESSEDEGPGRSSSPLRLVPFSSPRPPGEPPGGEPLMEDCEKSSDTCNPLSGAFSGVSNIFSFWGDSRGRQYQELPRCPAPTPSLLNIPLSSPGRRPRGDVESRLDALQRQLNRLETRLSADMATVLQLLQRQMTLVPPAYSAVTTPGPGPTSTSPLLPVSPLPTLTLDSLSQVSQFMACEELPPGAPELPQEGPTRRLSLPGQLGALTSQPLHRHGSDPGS
Summary of the method: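 Patch clamp on CHO cells stably expressing hERG, at room temperature. External solution (mM): 145 NaCl, 5 KCl, 2 CaCl2, 1 MgCl2, 10 HEPES, 10 glucose, pH 7.4. Pipette solution: 140 KCl, 1 MgCl2, 0.1 CaCl2, 5 EGTA, 10 HEPES, pH 7.3. Pipettes 3–5 MΩ; peak hERG current amplitude measured.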

T1 sequence (P42336 whole entry, canonical isoform): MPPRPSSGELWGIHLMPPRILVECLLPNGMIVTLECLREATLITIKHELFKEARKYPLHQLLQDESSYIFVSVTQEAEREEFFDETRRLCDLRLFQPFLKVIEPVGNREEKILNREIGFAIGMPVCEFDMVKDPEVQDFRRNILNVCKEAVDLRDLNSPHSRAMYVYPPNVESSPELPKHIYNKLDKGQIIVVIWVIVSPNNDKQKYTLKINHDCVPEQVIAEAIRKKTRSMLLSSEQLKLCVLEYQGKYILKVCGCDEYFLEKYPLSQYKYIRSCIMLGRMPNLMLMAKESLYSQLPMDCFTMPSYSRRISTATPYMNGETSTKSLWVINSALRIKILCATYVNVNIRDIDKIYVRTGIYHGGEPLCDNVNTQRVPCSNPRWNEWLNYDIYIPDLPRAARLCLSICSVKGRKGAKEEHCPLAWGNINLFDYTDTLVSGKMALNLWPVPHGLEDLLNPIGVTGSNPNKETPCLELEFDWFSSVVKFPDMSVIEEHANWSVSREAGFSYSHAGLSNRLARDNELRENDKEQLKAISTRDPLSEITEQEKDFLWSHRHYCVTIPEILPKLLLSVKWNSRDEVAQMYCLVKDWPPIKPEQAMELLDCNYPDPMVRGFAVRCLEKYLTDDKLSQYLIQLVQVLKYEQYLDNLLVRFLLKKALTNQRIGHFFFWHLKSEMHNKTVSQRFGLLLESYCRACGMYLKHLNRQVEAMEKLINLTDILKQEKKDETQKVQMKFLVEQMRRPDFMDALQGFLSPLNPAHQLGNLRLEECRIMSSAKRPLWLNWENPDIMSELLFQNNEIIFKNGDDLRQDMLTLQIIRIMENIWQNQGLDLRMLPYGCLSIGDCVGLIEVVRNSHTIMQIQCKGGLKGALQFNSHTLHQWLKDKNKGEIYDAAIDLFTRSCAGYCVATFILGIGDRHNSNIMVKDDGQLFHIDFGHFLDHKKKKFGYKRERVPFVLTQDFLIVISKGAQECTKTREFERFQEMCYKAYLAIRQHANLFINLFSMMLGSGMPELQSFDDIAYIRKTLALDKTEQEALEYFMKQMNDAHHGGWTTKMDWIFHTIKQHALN

Structure (SMILES): COC(=O)Nc1cc(C(F)(F)F)c(-c2nc(N3CCOCC3)c3cc(CN4CCN(S(C)(=O)=O)CC4)cn3n2)cn1 [RISOVALISIB]
- IC50 [1]: 5.9 nM
- inhibition [2]: Dose-dependent effect
- inhibition [3]: Dose-dependent effect
- IC50 (T47D): < 1000 nM
- Activity (SK-OV-3): 37%
- AUC(0-inf) [4]: 2750 ng·h/mL
- inhibition [5]: Active
- inhibition (Mus musculus): inactive
- IC50 [6]: > 40000 nM
